Data on two molecules can be found in PMC9593962 (Journal of chemical information and modeling, 2021).

One data set addresses hERG (Homo sapiens, UniProt Q12809). The experiment in a line: Patch-clamp electrophysiology of hERG blockade in HEK 293 cells. Conditions: for IC50: read-out: IC50 at hERG, patch-clamp, whole cell tail currents. In kind it is cell-based. In short, it runs like this: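 Whole-cell patch clamp of hERG (described as mutants) expressed in HEK 293 cells. Pipette: 10 mM KCl, 110 mM K-aspartate, 5 mM MgCl2, 5 mM Na2ATP, 10 mM EGTA, 5 mM HEPES, 1 mM CaCl2, pH 7.2. Holding at −80 mV, 1-s step to +50 mV, tail current read at −100 mV. Test compound freshly dissolved in Tyrode, used within two hours.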

In a further data set the target is rDAT (Rattus norvegicus, UniProt P23977). Kind of data set: Radioligand binding assay of rDAT with [3H]WIN35,428 in rat striatal membranes.
Sequence of rDAT (P23977 whole entry): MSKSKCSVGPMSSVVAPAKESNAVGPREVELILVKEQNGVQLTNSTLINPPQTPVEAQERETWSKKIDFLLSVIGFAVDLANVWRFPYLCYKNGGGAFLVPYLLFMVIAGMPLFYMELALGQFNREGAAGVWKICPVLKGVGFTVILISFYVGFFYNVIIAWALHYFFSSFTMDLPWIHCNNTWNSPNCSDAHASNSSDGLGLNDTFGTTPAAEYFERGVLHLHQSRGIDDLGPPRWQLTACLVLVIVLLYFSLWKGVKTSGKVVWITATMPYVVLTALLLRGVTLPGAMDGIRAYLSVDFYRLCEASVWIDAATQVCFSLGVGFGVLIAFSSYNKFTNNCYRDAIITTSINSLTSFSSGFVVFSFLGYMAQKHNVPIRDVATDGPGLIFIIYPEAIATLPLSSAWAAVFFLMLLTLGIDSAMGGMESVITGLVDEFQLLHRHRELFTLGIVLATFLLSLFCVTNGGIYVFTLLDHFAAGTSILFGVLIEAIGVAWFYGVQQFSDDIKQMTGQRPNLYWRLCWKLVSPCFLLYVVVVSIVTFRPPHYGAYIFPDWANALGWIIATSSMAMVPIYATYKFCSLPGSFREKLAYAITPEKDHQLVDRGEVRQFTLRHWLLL

Sequence of hERG (Q12809 whole entry): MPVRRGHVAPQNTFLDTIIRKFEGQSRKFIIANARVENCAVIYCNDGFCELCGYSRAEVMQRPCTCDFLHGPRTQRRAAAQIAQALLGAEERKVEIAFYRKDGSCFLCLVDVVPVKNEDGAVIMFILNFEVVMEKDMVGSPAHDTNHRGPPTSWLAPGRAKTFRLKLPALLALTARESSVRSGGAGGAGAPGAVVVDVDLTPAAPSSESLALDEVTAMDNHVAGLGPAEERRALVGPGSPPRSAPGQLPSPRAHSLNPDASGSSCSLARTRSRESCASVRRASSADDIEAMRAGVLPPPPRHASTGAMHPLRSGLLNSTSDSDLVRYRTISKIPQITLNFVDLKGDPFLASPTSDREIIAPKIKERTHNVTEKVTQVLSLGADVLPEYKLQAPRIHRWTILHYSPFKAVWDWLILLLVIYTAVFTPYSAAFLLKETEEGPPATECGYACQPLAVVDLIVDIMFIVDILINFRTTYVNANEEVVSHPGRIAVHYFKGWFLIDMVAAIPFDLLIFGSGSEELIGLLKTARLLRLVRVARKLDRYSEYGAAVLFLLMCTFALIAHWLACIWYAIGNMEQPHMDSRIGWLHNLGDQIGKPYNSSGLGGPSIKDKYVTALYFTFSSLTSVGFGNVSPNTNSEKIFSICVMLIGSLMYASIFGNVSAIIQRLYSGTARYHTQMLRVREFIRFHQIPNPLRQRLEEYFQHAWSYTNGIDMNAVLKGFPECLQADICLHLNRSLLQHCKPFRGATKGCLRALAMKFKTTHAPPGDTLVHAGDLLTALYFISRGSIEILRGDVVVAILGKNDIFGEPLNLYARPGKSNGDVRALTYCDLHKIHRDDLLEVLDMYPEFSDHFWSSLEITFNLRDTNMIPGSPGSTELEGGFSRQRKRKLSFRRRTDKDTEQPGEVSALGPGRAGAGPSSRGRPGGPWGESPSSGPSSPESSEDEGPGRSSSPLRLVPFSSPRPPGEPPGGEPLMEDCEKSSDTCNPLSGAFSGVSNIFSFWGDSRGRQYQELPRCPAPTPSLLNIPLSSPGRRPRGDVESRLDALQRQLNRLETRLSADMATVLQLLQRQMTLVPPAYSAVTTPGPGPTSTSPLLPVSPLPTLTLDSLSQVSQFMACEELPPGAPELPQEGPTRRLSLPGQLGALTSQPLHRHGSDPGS

Regarding `Fc1ccc(C(SCCNCCCc2ccccc2)c2ccc(F)cc2)cc1` [JJC8-016], the IC50 at hERG was 60 nM.

As to `[O-][S+](CCN1CCN(CC(O)Cc2ccccc2)CC1)C(c1ccc(F)cc1)c1ccc(F)cc1` (centres unmarked) [JJC8-088], the “fold higher affinity than JJC8-016 at DAT” value on rDAT (ratio of Ki values, JJC8-088 versus JJC8-016) is ~ 90 fold. In addition, the Ki at rDAT (read-out: Ki at DAT, [3H]WIN35,428 as the radioligand) worked out at 2.6 nM. On hERG (ratio of IC50 values, JJC8-088 versus JJC8-016), the “fold lower affinity than JJC8-016 at hERG” value is listed as ~ 2 fold. Further, on hERG, the IC50 came out at 130 nM.
